From PubChem BioAssay come the findings set out here.

Structures are written as SMILES. Active and inactive are the calls of the source.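 How the source made its calls, unless noted: active means mean duplicate potentiation above the buffer control mean plus 5 SD of buffer wells; inactive means the rest.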

Sequence of Potassium voltage-gated channel subfamily KQT member 2 (Rattus norvegicus) (O88943 whole entry, looked up): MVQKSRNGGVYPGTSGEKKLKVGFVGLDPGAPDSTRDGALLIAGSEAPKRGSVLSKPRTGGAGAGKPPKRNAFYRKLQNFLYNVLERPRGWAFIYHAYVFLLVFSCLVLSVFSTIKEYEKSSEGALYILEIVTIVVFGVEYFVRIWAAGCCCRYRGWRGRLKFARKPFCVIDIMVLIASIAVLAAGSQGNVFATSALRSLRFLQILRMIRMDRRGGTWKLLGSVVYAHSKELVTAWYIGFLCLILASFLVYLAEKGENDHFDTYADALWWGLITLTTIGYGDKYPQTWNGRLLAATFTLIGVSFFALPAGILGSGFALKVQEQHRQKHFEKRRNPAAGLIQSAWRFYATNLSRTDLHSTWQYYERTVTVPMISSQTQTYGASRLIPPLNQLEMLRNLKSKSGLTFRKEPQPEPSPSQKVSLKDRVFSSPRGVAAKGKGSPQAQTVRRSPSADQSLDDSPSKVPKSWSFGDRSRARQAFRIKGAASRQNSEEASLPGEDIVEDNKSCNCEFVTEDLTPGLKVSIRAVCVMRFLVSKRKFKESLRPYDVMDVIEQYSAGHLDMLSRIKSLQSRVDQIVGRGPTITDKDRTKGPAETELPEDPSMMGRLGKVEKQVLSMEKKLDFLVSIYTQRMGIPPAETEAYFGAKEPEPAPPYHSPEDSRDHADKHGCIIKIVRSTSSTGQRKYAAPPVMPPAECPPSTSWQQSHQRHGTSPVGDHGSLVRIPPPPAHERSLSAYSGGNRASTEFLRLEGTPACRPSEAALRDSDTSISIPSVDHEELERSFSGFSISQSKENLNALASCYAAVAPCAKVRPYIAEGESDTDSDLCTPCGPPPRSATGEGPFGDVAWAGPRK

The target of the first assay is Potassium voltage-gated channel subfamily KQT member 1 (Homo sapiens) (UniProt P51787). Put plainly: enhancement of KCNQ1 channel thallium flux – FluxOR thallium flux, CHO cells, duplicates, confirmation (AID 493007;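 active means potentiation averaged over duplicate wells exceeding buffer-only control mean by more than 3 SD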;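 on outcome: cells depolarized by a potassium plus thallium sulfate stimulus after compound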). The following applies: KCNQ1 cell line, FluxOR thallium flux fluorescence, at 10 µM; active compounds read high, % of reference activator effect, buffer zero. In outline: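 System: KCNQ1-expressing CHO cell line; technique: kinetic thallium influx fluorescence with FluxOR dye, 10 s baseline, 110 s post-stimulus; timing: dye 90 min then compound 20 min, both at room temperature; controls: buffer-only wells as 0% and R-L3 activator as 100%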
Sequence of Potassium voltage-gated channel subfamily KQT member 1 (Homo sapiens) (P51787 whole entry, looked up): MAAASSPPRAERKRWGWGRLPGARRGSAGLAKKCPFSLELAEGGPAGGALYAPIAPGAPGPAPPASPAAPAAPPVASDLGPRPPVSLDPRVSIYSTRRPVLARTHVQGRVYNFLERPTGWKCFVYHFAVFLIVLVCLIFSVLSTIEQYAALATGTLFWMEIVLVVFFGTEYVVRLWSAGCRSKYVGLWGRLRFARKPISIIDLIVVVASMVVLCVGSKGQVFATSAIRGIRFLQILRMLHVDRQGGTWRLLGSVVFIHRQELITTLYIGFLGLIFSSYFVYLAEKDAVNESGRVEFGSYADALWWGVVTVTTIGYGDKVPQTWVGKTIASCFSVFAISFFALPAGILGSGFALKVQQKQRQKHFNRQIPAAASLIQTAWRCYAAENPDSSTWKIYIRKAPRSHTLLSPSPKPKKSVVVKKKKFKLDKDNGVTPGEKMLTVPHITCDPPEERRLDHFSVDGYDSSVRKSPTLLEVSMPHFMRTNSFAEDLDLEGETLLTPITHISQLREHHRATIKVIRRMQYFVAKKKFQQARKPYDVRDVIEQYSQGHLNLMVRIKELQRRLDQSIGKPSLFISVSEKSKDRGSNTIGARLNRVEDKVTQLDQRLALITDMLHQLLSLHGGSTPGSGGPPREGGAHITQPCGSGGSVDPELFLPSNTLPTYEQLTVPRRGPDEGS
In the case of `OC[C@H]1O[C@H](OC[C@H]2O[C@H](OC[C@H]3O[C@H](O[C@]4(CO)O[C@H](CO)[C@@H](O)[C@@H]4O)[C@H](O)[C@@H](O)[C@@H]3O)[C@H](O)[C@@H](O)[C@H]2O)[C@H](O)[C@@H](O)[C@H]1O`, the result was inactive.
Regarding `Cc1ccc(Cn2ncc3c(NN)ncnc32)cc1`, the result was inactive.
Consider `Cc1nn2c(NCc3ccccn3)cc(C(C)C)nc2c1-c1ccccc1`, for which the result was inactive.
`Cn1cccc1/C=N/n1c(-c2ccc(C(C)(C)C)cc2)n[nH]c1=S`: the potentiation is 266% (active).
In the case of `Cn1nc(SCC(=O)O)sc1=S`, the result was inactive.
For `CCCCOC(=O)c1ccc(NC(=S)NC(=O)c2c(Cl)cnn2CC)cc1`, the potentiation is 196% (active).
Take `O=C(Nc1nccs1)c1ccc(-c2ccc(F)c(Cl)c2)o1`: the outcome was inactive.
With `CSC(=S)N/N=C/c1ccc(N(C)C)cc1`, the result was inactive.
Regarding `COc1ccc(NC(=O)[C@@H]2CC=C[C@@H]3CCN(C4CCCCC4)C(=O)[C@@H]32)cc1`, the result was inactive.
On to `O=C(O)c1ccccc1NS(=O)(=O)c1cccc(-n2sc3ccccc3c2=O)c1`, for which the potentiation is 18% (active).
Turning to `COc1ccc(OC)c(NC(=O)C(=O)NNC(=O)C23CC4CC(CC(C4)C2)C3)c1`, the potentiation is 244% (active).
Regarding `COc1ccc(-c2csc(N(CCCN(C)C)C(=O)c3ccccc3Cl)n2)cc1`, the result was inactive.
Turning to `CCOC(=O)CSc1nc(C2CC2)cc(-c2ccc(F)cc2)c1C#N`, the potentiation was 52% (active).
As to `CCOC(=O)c1c(NS(C)(=O)=O)sc2c1CCC(C)C2` (stereo not given), the potentiation was 24.5% (active).
Take `CCn1nc(C)c(NC(=O)c2cnn3c(C(F)F)cc(-c4ccccc4)nc23)c1C`: the result was inactive.
Turning to `Oc1ccc(N=Nc2ccc3c(c2)OCCO3)c2ncccc12`, the potentiation was 116% (active).
On the same count and under the same terms, in the case of `CCc1ccc(S(=O)(=O)NC(=S)NC2CCCCC2)cc1` it was 108% (active); in that of `O=C(NC(=S)Nc1nc2c(s1)CSc1ccccc1-2)c1ccccc1`, 68.5% (active); in that of `CCN(CC)C(=S)NC(=O)c1ccc(OC)c(Br)c1`, 63.5% (active).
As for `Fc1ccc(SCCc2ccncc2)cc1`, the result was inactive.
As for `CCOC(=O)c1ccc(Nc2nc(N3CCOCC3)nc(N3CCOCC3)n2)cc1`, the result was inactive.
For the molecule `CCCSC(=S)c1c(C)[nH]n(-c2ccccc2)c1=O`, the potentiation was 165% (active).
The same measure, in the same setting: in the case of `O=C(NC(=S)NCc1ccccc1)c1ccc(Br)o1` it was 313% (active); in that of `Cc1ccc(-c2csc3ncnc(SCc4ccc(C(=O)O)cc4)c23)cc1`, 36.5% (active).
As for `CC(C)(C)CC(C)(C)NCC(O)COCCOc1ccc(Br)cc1` (stereo not given), the outcome was inactive.
Same read-out and setting: in the case of `Cc1ccnc(NC(=O)CNC(=O)c2ccc3c(c2)OCO3)c1` it was “inactive”; in that of `Cc1cc(C)n(-c2nc3ccccc3nc2N2CCN(C(=O)c3ccc(Cl)cc3)CC2)n1`, “inactive”.
For `CN(C)c1nc(=Nc2cccc(Cl)c2)ss1`, the potentiation was 119% (active).
On to `Nc1nonc1C(=O)NCCN=Cc1cc(Cc2ccccc2)cc(Br)c1O`, for which the outcome was inactive.
`C/C(=N/NC(=O)c1ccc(Br)o1)c1ccc(C)o1`: the outcome was inactive.
Turning to `Oc1c(Cl)cc(Cl)c2cccnc12`, the potentiation is 67% (active).
On to `Cc1onc(-c2ccccc2)c1C(=O)N1CCN(S(=O)(=O)c2ccc(OC(F)(F)F)cc2)CC1`, for which the outcome was inactive.
Consider `Cc1cc(S(=O)(=O)N2CCOCC2)ccc1OCC(=O)Nc1ccc(Br)cc1F`, for which the result was inactive.
Consider `COCCNC(=O)CN(C)S(=O)(=O)c1ccc(Br)cc1`, for which the outcome was inactive.
Turning to `O=C(NC(=S)N1CCN(c2nc(-c3ccccc3)cs2)CC1)c1cncc(Br)c1`, the potentiation is 223% (active).
Regarding `Oc1c(N=NC(=S)Nc2ccccc2F)c2ccccc2n1Cc1ccc(F)cc1`, the potentiation is 19.5% (active).
Turning to `Cc1ccc2sc(N(CCCN(C)C)C(=O)CCS(=O)(=O)c3ccccc3)nc2c1C`, the outcome was inactive.
With `O=C(NC(=S)Nc1ccccc1N1CCCC1)c1cccs1`, the potentiation is 104% (active).
Consider `S=c1nc(C2CC2)[nH]c2ccccc12`, for which the potentiation is 83.5% (active).
As to `CCn1ncc(Cl)c1C(=O)NC(=S)Nc1ccccc1Br`, the potentiation was 200% (active).

A further assay concerns the target Potassium voltage-gated channel subfamily KQT member 2 (Rattus norvegicus) (UniProt O88943). Put plainly: KCNQ2 thallium flux enhancement – KCNQ2-CHO-K1 cells, selectivity assay for KCNQ1 potentiator project (AID 493009).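 Further: assay conditions were tuned for KCNQ1 rather than KCNQ2 modulators; signal is max minus min fluorescence divided by baseline after thallium stimulus.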 The following applies: FluxOR thallium flux fluorescence, at 10 µM; active compounds read high, scaled: buffer 0, activator control 100.
As to `OC[C@H]1O[C@H](OC[C@H]2O[C@H](OC[C@H]3O[C@H](O[C@]4(CO)O[C@H](CO)[C@@H](O)[C@@H]4O)[C@H](O)[C@@H](O)[C@@H]3O)[C@H](O)[C@@H](O)[C@H]2O)[C@H](O)[C@@H](O)[C@H]1O`, the outcome was inactive.
Same read-out and setting: then `Cc1ccc(Cn2ncc3c(NN)ncnc32)cc1`, with “inactive”; and `Cc1nn2c(NCc3ccccn3)cc(C(C)C)nc2c1-c1ccccc1`, with “inactive”.
Regarding `Cn1cccc1/C=N/n1c(-c2ccc(C(C)(C)C)cc2)n[nH]c1=S`, the result was inactive.
As to `Cn1nc(SCC(=O)O)sc1=S`, the outcome was inactive.
Take `CCCCOC(=O)c1ccc(NC(=S)NC(=O)c2c(Cl)cnn2CC)cc1`: the potentiation is 298% (active).
Take `O=C(Nc1nccs1)c1ccc(-c2ccc(F)c(Cl)c2)o1`: the result was inactive.
For `CSC(=S)N/N=C/c1ccc(N(C)C)cc1`, the outcome was inactive.
As to `COc1ccc(NC(=O)[C@@H]2CC=C[C@@H]3CCN(C4CCCCC4)C(=O)[C@@H]32)cc1`, the outcome was inactive.
Regarding `O=C(O)c1ccccc1NS(=O)(=O)c1cccc(-n2sc3ccccc3c2=O)c1`, the result was inactive.
`COc1ccc(OC)c(NC(=O)C(=O)NNC(=O)C23CC4CC(CC(C4)C2)C3)c1`: the potentiation is 463% (active).
For `COc1ccc(-c2csc(N(CCCN(C)C)C(=O)c3ccccc3Cl)n2)cc1`, the result was inactive.
On to `CCOC(=O)CSc1nc(C2CC2)cc(-c2ccc(F)cc2)c1C#N`, for which the potentiation was 160% (active).
For `CCOC(=O)c1c(NS(C)(=O)=O)sc2c1CCC(C)C2` (stereo not given), the potentiation is 190% (active).
On to `CCn1nc(C)c(NC(=O)c2cnn3c(C(F)F)cc(-c4ccccc4)nc23)c1C`, for which the outcome was inactive.
For the molecule `Oc1ccc(N=Nc2ccc3c(c2)OCCO3)c2ncccc12`, the potentiation is 352% (active).
Consider `CCc1ccc(S(=O)(=O)NC(=S)NC2CCCCC2)cc1`, for which the potentiation is 312% (active).
As for `O=C(NC(=S)Nc1nc2c(s1)CSc1ccccc1-2)c1ccccc1`, the potentiation is 147% (active).
`CCN(CC)C(=S)NC(=O)c1ccc(OC)c(Br)c1`: the potentiation was 209% (active).
As to `Fc1ccc(SCCc2ccncc2)cc1`, the result was inactive.
Take `CCOC(=O)c1ccc(Nc2nc(N3CCOCC3)nc(N3CCOCC3)n2)cc1`: the result was inactive.
Take `CCCSC(=S)c1c(C)[nH]n(-c2ccccc2)c1=O`: the potentiation is 432% (active).
Same read-out and setting: then `O=C(NC(=S)NCc1ccccc1)c1ccc(Br)o1`, with 510% (active).
With `Cc1ccc(-c2csc3ncnc(SCc4ccc(C(=O)O)cc4)c23)cc1`, the potentiation was 175% (active).
Consider `CC(C)(C)CC(C)(C)NCC(O)COCCOc1ccc(Br)cc1` (stereo not given), for which the result was inactive.
For the molecule `Cc1ccnc(NC(=O)CNC(=O)c2ccc3c(c2)OCO3)c1`, the result was inactive.
On the same count and under the same terms, in the case of `Cc1cc(C)n(-c2nc3ccccc3nc2N2CCN(C(=O)c3ccc(Cl)cc3)CC2)n1` it was “inactive”.
For `CN(C)c1nc(=Nc2cccc(Cl)c2)ss1`, the potentiation was 273% (active).
For the molecule `Nc1nonc1C(=O)NCCN=Cc1cc(Cc2ccccc2)cc(Br)c1O`, the result was inactive.
With `C/C(=N/NC(=O)c1ccc(Br)o1)c1ccc(C)o1`, the result was inactive.
Take `Oc1c(Cl)cc(Cl)c2cccnc12`: the potentiation is 211% (active).
As for `Cc1onc(-c2ccccc2)c1C(=O)N1CCN(S(=O)(=O)c2ccc(OC(F)(F)F)cc2)CC1`, the result was inactive.
On the same count and under the same terms, in the case of `Cc1cc(S(=O)(=O)N2CCOCC2)ccc1OCC(=O)Nc1ccc(Br)cc1F` it was “inactive”; in that of `COCCNC(=O)CN(C)S(=O)(=O)c1ccc(Br)cc1`, “inactive”.
With `O=C(NC(=S)N1CCN(c2nc(-c3ccccc3)cs2)CC1)c1cncc(Br)c1`, the potentiation was 505% (active).
As for `Oc1c(N=NC(=S)Nc2ccccc2F)c2ccccc2n1Cc1ccc(F)cc1`, the result was inactive.
Still for that read-out and setting: then `Cc1ccc2sc(N(CCCN(C)C)C(=O)CCS(=O)(=O)c3ccccc3)nc2c1C`, with “inactive”.
For `O=C(NC(=S)Nc1ccccc1N1CCCC1)c1cccs1`, the potentiation was 212% (active).
On to `S=c1nc(C2CC2)[nH]c2ccccc12`, for which the potentiation was 351% (active).
Turning to `CCn1ncc(Cl)c1C(=O)NC(=S)Nc1ccccc1Br`, the potentiation was 340% (active).
